CYP2C19 activ: activators of human cytochrome P450 2C19; recombinant CYP2C19, luciferin-H EGE luminescence; active compounds read high; 0 = fully inhibited enzyme, 1 = untreated enzyme; activation factor at 5 µM; 96,000 tested, under 10 active; AID 1025;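 active means activation factor of at least 2 at 5 µM in the primary screen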;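 further: 0 = wells with 2.5 mM tranylcypromine and 1 = vehicle-only wells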
CYP2C9 act: activators of human CYP2C9 | P11712 | recombinant CYP2C9, luciferin-H conversion, luminescence; active compounds read high; factor 1 = untreated enzyme, 0 = blocked | activation factor at 5 µM | 1.4% of 96,000 active;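 active means activation factor of 2 or more for CYP2C9 at a 5 µM dose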;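 further: 0 = sulfaphenazole-blocked wells and 1 = vehicle-only wells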
CYP2C9 inhib: human CYP2C9 inhibition. CYP2C9 Supersomes, luciferin-H conversion, luminescence. inhibition, % at 5 µM. 20% of 96,000 active. AID 777;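 active means blocking of liver enzyme CYP2C9 beyond about 50% at 5 µM, limit read from the data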
HIV Rev-RRE inh: HIV Rev-RRE protein-RNA interaction inhibition; inhibition, % at 8 µM; P05866; 0.79% of 97,000 active; AID 704; Rev peptide-RRE RNA binding, FRET;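 active means inhibition above the screen-wide mean plus 3 SD, cut at about 35% in these data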;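 further: 0% = median DMSO wells and 100% = median Neomycin B control wells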
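assay system = Cy5-tagged RRE RNA duplex with fluorescein-tagged Rev peptide | incubation = 5 + 15 min at 25 °C | also added = labelled Rev peptide | measure = % inhibition of FRET ratio versus controls | benchmarks = DMSO wells as 0% and neomycin B wells as 100% inhibition | measured by = FRET fluorescence readout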
CYP2C19 inhib: inhibitors of human CYP2C19 | AID 778 | 21% of 96,000 active | inhibition, % at 5 µM | CYP2C19 Supersomes, luciferin-H EGE luminescence, 30 min;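 active means CYP2C19 inhibition above a set limit at 5 µM in the primary screen, cut at about 50% in these data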;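 further: plate controls were negative control wells for no effect and 2.5 mM tranylcypromine positive control for full effect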
Cav32 inh: inhibitors of human Cav3.2 T-type calcium channel; O95180; Cav3.2-expressing cells, Fluo-4 calcium fluorescence FDSS; active compounds read low; B-score at 10 µM; 4% of 100,000 active;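 active means single-dose well whose peak fluorescence ratio is a statistical outlier from its plate by either plate-standardised score or position-corrected B-score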
Numbers without * were called inactive; nt = no result shown. Hits are enriched below; roughly 27% of the tested compounds scored in any of these assays.

SMILES	CYP2C19 activ	CYP2C9 act	CYP2C9 inhib	HIV Rev-RRE inh	CYP2C19 inhib	Cav32 inh
c1coc(-c2nc(-c3ccncc3)no2)c1	0.1	0.7	35	5	87*	1.3
COc1ccc(C2CC2/C(=N/OC(=O)c2cccs2)c2ccccc2)cc1 (stereo unspecified)	0.3	0.1	94*	22	71*	-6*
Cc1ccc(-c2ccc(/C=N\NC(=O)C3C(=O)NCC3c3ccccc3)o2)cc1Cl (stereo unspecified)	1	0.5	50*	1	4	-3
O=C1CSC(c2nn(-c3ccccc3)cc2-c2cc3ccccc3oc2=O)N1Cc1ccco1 (stereo unspecified)	0.4	0.2	84*	2	55*	-1.7
COc1cc2nc(=S)n3[nH]c(CCn4nc(C)cc4C)nc3c2cc1OC	0.7	0.6	44	nt	30	0.32
Cn1c(N)c(C(=O)COC(=O)Cn2cc(C(F)(F)F)ccc2=O)c(=O)n(C)c1=O	1	0.9	10	3	-2	0.77
Cc1scc(C(=O)NCc2ccco2)c1-c1ccccc1	0.4	0.5	46	nt	61*	-0.24
CCc1nc(N)c(C#N)c(-c2ccc(OC)c(OC)c2)c1C	1.1	1.1	-11	-4	-5	-0.15
CCS(=O)(=O)N1CCC(C(=O)NCc2cccc(OC)c2)CC1	1	1	-1	11	-4	nt
CCCCNC(=O)Cc1coc2ccc3ccccc3c12	0.4	3.1*	-208	9	64*	-0.83
COc1ccc(C(C)=O)cc1CSc1nnc(-c2ccc(Cl)cc2)n1-c1ccccc1	0.5	0.5	45	2	50*	-3
Cc1nc(N2CCC(C)CC2)c2oc3ccccc3c2n1	0.3	0.3	70*	11	67*	-2.1
CC(C)Oc1ccc(C2c3c(oc4ccccc4c3=O)C(=O)N2CCCN2CCOCC2)cc1 (stereo unspecified)	0.5	0.5	51*	11	49	0.63
COc1ccccc1NCCC(=O)OCC(=O)Nc1ccc(Cl)cn1	0.2	0.5	47	nt	80*	-0.97
CCN(CC)C(=O)Cn1ncc2c1-c1ccccc1OC2	0.9	0.9	10	8	5	0.88
CCC(C)(C(=O)NC1CCCC1)N(Cc1ccco1)C(=O)c1ccc2c(c1)OCO2 (stereo unspecified)	0.6	0.8	21	-2	38	-3.6*
CCOC(=O)c1cc2sccc2n1CC(=O)O	1	0.7	28	11	3	-0.098
O=C(Nc1ccccc1-c1ccccc1)C1CCCN(c2ncccn2)C1 (stereo unspecified)	0.3	0.5	51*	-2	73*	-0.51
COC(=O)c1ccc(OC)c(CSc2nnc(COc3ccc(OC)cc3)o2)c1	0.6	0.3	69*	nt	38	-3
Cc1ccc(S(=O)(=O)c2c(COC(=O)c3ccccc3Cl)c(-c3ccccc3)nn2C)cc1	0.5	0.3	70*	12	50*	-0.92
CCOc1cc(C2CC(=O)c3c(ccc4ccccc34)N2)ccc1O (stereo unspecified)	0.8	0.3	65*	5	24	-1.7
N#Cc1cc(-c2ccccc2)cnc1Cl	0.9	1	-1	-4	11	1.6
Cc1ccc(C(=O)Nc2c(-c3cccs3)c(=O)c3ccccc3n2C)cc1	0.8	0	98*	-1	18	1.5
Cc1cccc(C)c1C(=O)N[C@@H](Cc1ccccc1)C(=O)O	nt	nt	nt	nt	nt	-0.91
COc1ccc(-n2nc3cc(C)c(NC(=S)NC(=O)c4ccccc4C)cc3n2)cc1	1	0.9	8	4	3	0.22
SMILES	CYP2C19 activ	CYP2C9 act	CYP2C9 inhib	HIV Rev-RRE inh	CYP2C19 inhib	Cav32 inh
O=C(NCc1ccccc1)C1=C[C@@H](c2coc3ccccc3c2=O)C[C@@H](OCCCCO)O1	nt	nt	nt	nt	nt	0.75
O=C(NCc1ccccc1)NS(=O)(=O)c1ccccc1Cl	1.2	0.6	37	nt	-18	0.86
O=C(CCC1COc2ccccc2O1)Nc1ncccc1O (stereo unspecified)	0.4	0.9	14	2	64*	nt
C=CCOC(=O)C1=C[C@H](c2coc3ccccc3c2=O)C[C@H](OCCCCO)O1	nt	nt	nt	nt	nt	1.2
Cn1cccc1Cc1nnc(SCC(=O)Nc2cccc(F)c2)n1-c1ccc(F)cc1	0.7	0.8	22	nt	29	-7.3*
CCCCNC(=O)N(O)C1N(CCCC)C(=O)N(CC(=O)OC)C1(C)C (stereo unspecified)	nt	nt	nt	0	nt	0.43
COc1ccccc1CNC(=O)c1ccoc1C	0.5	0.9	13	3	46	0.33
COc1ccc(OC)c(-n2c(-c3ccc(S(C)(=O)=O)cc3)cc(C=O)c2C)c1	0.4	0.3	66*	6	60*	0.58
CS(=O)(=O)N1CCCC(C(=O)NCc2ccc(F)cc2Cl)C1 (stereo unspecified)	0.9	1.1	-13	5	8	0.63
COC(=O)CSc1nc2c(c(-c3ccc(C)o3)c1C#N)CCCC2	0.6	1.7	-66	8	35	0.34
Cc1[nH]nc2c1/C(=N\O)CC(C)(C)C2	0.5	0.7	26	8	51*	-0.37
CCc1ccc(/C=C2\CN(CC)Cc3c2nc2ccccc2c3C(=O)O)cc1	0.8	1	-4	40*	21	0.14
CCOC(=O)C1=C(C)NC(=O)NC1c1ccc(OCCO)c(OC)c1 (stereo unspecified)	1.1	1	-2	0	-7	0.17
COc1cc2c(cc1OC)CN(C(=O)COc1ccc(C)c(C)c1)CC2	0.3	0.4	62*	11	72*	-1.8
COC(=O)CC1COc2ccccc2N1C(=O)c1ccc(C(C)(C)C)cc1 (stereo unspecified)	0.7	0.2	77*	-2	34	-2.9
O=c1c2ccccc2nc(-c2cccc(Cl)c2)n1O	1.1	0.6	45	4	-5	-2
CCn1c(SCC(=O)Nc2nc3c(s2)CCCC3)nc2c1c(=O)n(C)c(=O)n2C	0.9	1	-2	nt	15	nt
C=CCc1cc(C)cc(C)c1OCCn1cncn1	nt	nt	nt	8	nt	1.1
COc1cccc(NC(=O)c2cc(-c3cccnc3)nc3c(Cl)cccc23)c1	0.6	0.2	77*	5	38	-0.096
Cc1ccccc1NS(=O)(=O)c1ccc(OCC(=O)N2CCCC2)cc1	1.2	1.2	-23	-1	-18	-0.045
O=C(Nc1ccc(OCC(=O)N2CCC(Cc3ccccc3)CC2)cc1)c1ccco1	0.1	0.1	87*	8	95*	-7.2*
CN1C(=O)N(S(=O)(=O)c2ccc(F)c(F)c2F)C(=O)C1(C)C	1	1.1	-7	3	0	-0.82
O=C(Nc1nc(-c2cccs2)c(-c2ccccc2)s1)c1ccco1	0.3	0	96*	17	66*	0.34
